Data as given in ChEMBL document CHEMBL3808334, “Synthesis and in vitro evaluation of novel triazine analogues as anticancer agents and their interaction studies with bovine serum albumin” (Eur J Med Chem, 2016).

Legend:
Assay type in all cases: functional
[1] = Growth inhibition of human SF539 cells assessed as cell growth at 10^-5 M incubated for 48 hrs by sulforhodamine B assay; details: SF-539, 48 h, read-out: Activity
[2] = test system: SK-MEL-5; assay: Growth inhibition of human SK-MEL-5 cells assessed as cell growth at 10^-7 M incubated for 48 hrs by sulforhodamine B assay; details: SK-MEL-5, 48 h, read-out: Activity
[3] = Growth inhibition of human TK10 cells assessed as cell growth at 10^-6 M incubated for 48 hrs by sulforhodamine B assay; details: TK-10, 48 h, read-out: Activity
[4] = Growth inhibition of human OVCAR4 cells incubated for 48 hrs by sulforhodamine B assay; details: OVCAR-4, 48 h
Summary of the method: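 Cells were plated at 5,000–40,000 per well according to doubling time and preincubated 24 h at 37 °C in 5% CO2; time-zero plates were then TCA-fixed. Five concentrations (10-fold or ½-log dilutions, DMSO stock) were incubated 48 h. Cells were TCA-fixed, stained with 0.4% SRB and read at 515 nm. GI50 was taken where [(Ti−Tz)/(C−Tz)]×100 = 50.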

[5] = test system: ACHN; assay: Growth inhibition of human ACHN cells assessed as cell growth at 10^-5 M incubated for 48 hrs by sulforhodamine B assay; details: read-out: Activity
Summary of the method: (§1)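 Five-dose assay: five concentrations from 10-fold or ½-log serial dilutions. Cells are plated at 5,000–40,000 per well according to doubling time, grown 24 h, then exposed 48 h at 37 °C, 5% CO₂. Fixed with cold 50% TCA (final addition) for 60 min at 4 °C and stained with 0.4% SRB in 1% acetic acid. Bound dye is solubilized in 10 mM Tris base and read at 515 nm. GI₅₀ is where [(Ti−Tz)/(C−Tz)]×100 = 50, with a time-zero plate as Tz.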

[6] = test system: 786-0; assay: Growth inhibition of human 786-0 cells assessed as cell growth at 10^-5 M incubated for 48 hrs by sulforhodamine B assay; details: 786-0, 48 h, read-out: Activity; summary of the method: as §1
[7] = test system: NCI-H226; assay: Growth inhibition of human NCI-H226 cells assessed as cell growth at 10 uM incubated for 48 hrs by sulforhodamine B assay; details: NCI-H226, 48 h, read-out: Activity
[8] = test system: A498; assay: Growth inhibition of human A498 cells assessed as cell growth at 10^-8 M incubated for 48 hrs by sulforhodamine B assay; details: A498, 48 h, read-out: Activity; summary of the method: as §1
[9] = test system: NCI/ADR-RES; assay: Growth inhibition of human NCI/ADR-RES cells assessed as cell growth at 10^-6 M incubated for 48 hrs by sulforhodamine B assay; details: read-out: Activity
[10] = test system: K562; assay: Growth inhibition of human K562 cells assessed as cell growth at 10^-4 M incubated for 48 hrs by sulforhodamine B assay; details: K562, 48 h, read-out: Activity
[11] = Growth inhibition of human HOP92 cells assessed as cell growth at 10^-4 M incubated for 48 hrs by sulforhodamine B assay; details: HOP-92, 48 h, read-out: Activity
[12] = test system: M14; assay: Growth inhibition of human M14 cells assessed as cell growth at 10^-7 M incubated for 48 hrs by sulforhodamine B assay; details: M14, 48 h, read-out: Activity
[13] = test system: MDA-MB-231; assay: Growth inhibition of human MDA-MB-231 cells assessed as cell growth at 10^-7 M incubated for 48 hrs by sulforhodamine B assay; details: MDA-MB-231, 48 h, read-out: Activity
[14] = test system: A549; assay: Growth inhibition of human A549/ATCC cells incubated for 48 hrs by sulforhodamine B assay; details: A549, 48 h; summary of the method: as §1
[15] = Growth inhibition of human CNS cancer cells incubated for 48 hrs by sulforhodamine B assay; details: Cancer cell lines; for CC50: read-out: LC50 (the source's name); summary of the method: as §1
[16] = Growth inhibition of human SNB75 cells assessed as cell growth at 10^-7 M incubated for 48 hrs by sulforhodamine B assay; details: SNB-75, 48 h, read-out: Activity
[17] = Growth inhibition of human SNB75 cells assessed as cell growth at 10^-6 M incubated for 48 hrs by sulforhodamine B assay; details: SNB-75, 48 h, read-out: Activity
[18] = Growth inhibition of human DU145 cells assessed as cell growth at 10^-7 M incubated for 48 hrs by sulforhodamine B assay; details: DU-145, 48 h, read-out: Activity
Summary of the method: (§2)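 Cells seeded at 5,000–40,000/well according to doubling time and preincubated 24 h at 37 °C, 5% CO2. Time-zero plates were TCA-fixed. DMSO concentrate was diluted in medium with 50 µg/ml gentamicin to give five concentrations (10-fold or ½ log steps), then exposed 48 h. Cells were TCA-fixed, stained with 0.4% SRB and read at 515 nm. Percent growth was taken against time-zero and control; GI50, TGI and LC50 derived.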

[19] = Growth inhibition of human HCT15 cells assessed as cell growth at 10^-6 M incubated for 48 hrs by sulforhodamine B assay; details: HCT-15, 48 h, read-out: Activity; summary of the method: as §2
[20] = Growth inhibition of human RPMI8226 cells assessed as cell growth at 10^-5 M incubated for 48 hrs by sulforhodamine B assay; details: RPMI-8226, 48 h, read-out: Activity
[21] = Growth inhibition of human HL-60(TB) cells incubated for 48 hrs by sulforhodamine B assay; details: HL-60, 48 h
Summary of the method: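 Five-concentration, 48 h SRB screen (10-fold or ½-log dilutions from a 400× DMSO concentrate; 24 h preincubation at 37 °C, 5% CO₂; time-zero plate; A515). GI50 was solved from (Ti−Tz)/(C−Tz)×100 = 50. TGI was taken where Ti = Tz, and LC50 from (Ti−Tz)/[…].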

[22] = test system: M14; assay: Growth inhibition of human M14 cells assessed as cell growth at 10^-4 M incubated for 48 hrs by sulforhodamine B assay; details: M14, 48 h, read-out: Activity
[23] = Growth inhibition of human SNB75 cells assessed as cell growth at 10^-5 M incubated for 48 hrs by sulforhodamine B assay; details: SNB-75, 48 h, read-out: Activity
[24] = test system: T47D; assay: Growth inhibition of human T47D cells assessed as cell growth at 10 uM incubated for 48 hrs by sulforhodamine B assay; details: read-out: Activity
[25] = test system: Malme-3M; assay: Growth inhibition of human MALME-3M cells assessed as cell growth at 10^-7 M incubated for 48 hrs by sulforhodamine B assay; details: read-out: Activity
[26] = test system: NCI/ADR-RES; assay: Growth inhibition of human NCI/ADR-RES cells assessed as cell growth at 10^-7 M incubated for 48 hrs by sulforhodamine B assay; details: read-out: Activity
[27] = read-out: LC50 (the source's name)
[28] = read-out: pLC50 (the source's name) (converted)

SMILES: Clc1ccc(-c2nc(Nc3ccc(-c4nc5ccccc5[nH]4)cc3)nc(N3CCOCC3)n2)cc1
- growth at 10 µM [1]: -87%
- growth at 0.1 µM [2]: 102%
- growth at 1 µM [3]: 110%
- GI50 ([4]; read-out: GI50): 1.04 µM
- CC50 [4, 27]: 5.53 µM
- TGI ([4]; read-out: TGI): 2.4 µM
- GI50 ([4]; read-out: pGI50 (converted)): 1.05 µM
- CC50 [4, 28]: 5.5 µM
- TGI ([4]; read-out: pTGI (converted)): 2.4 µM
- growth at 10 µM [5]: -87%
- growth at 10 µM [6]: -87%
- growth at 10 µM [7]: -64.5%
- growth at 0.01 µM [8]: 94%
- growth at 1 µM [9]: 37%
- growth at 100 µM [10]: -29%
- growth at 100 µM [11]: -67%
- growth at 0.1 µM [12]: 93%
- growth at 0.1 µM [13]: 92%
- GI50 ([14]; read-out: GI50): 0.666 µM
- CC50 [14, 27]: 5.54 µM
- TGI ([14]; read-out: TGI): 2.13 µM
- GI50 ([14]; read-out: pGI50 (converted)): 0.661 µM
- CC50 [14, 28]: 5.5 µM
- TGI ([14]; read-out: pTGI (converted)): 2.14 µM
- GI50 [15]: 0.77 µM
- TGI [15]: 1.92 µM
- CC50 [15]: > 100 µM
- growth at 0.1 µM [16]: 79%
- growth at 1 µM [17]: 95%
- growth at 0.1 µM [18]: 96%
- growth at 1 µM [19]: -57%
- growth at 10 µM [20]: -51%
- GI50 ([21]; read-out: GI50): 0.216 µM
- TGI ([21]; read-out: TGI): 0.567 µM
- GI50 ([21]; read-out: pGI50 (converted)): 0.214 µM
- TGI ([21]; read-out: pTGI (converted)): 0.562 µM
- growth at 100 µM [22]: -35%
- growth at 10 µM [23]: -91%
- growth at 10 µM [24]: -64.8%
- growth at 0.1 µM [25]: 101%
- growth at 0.1 µM [26]: 101%

SMILES: c1ccc2[nH]c(-c3ccc(Nc4nc(N5CCCCC5)nc(N5CCOCC5)n4)cc3)nc2c1
- growth at 10 µM [1]: -28%
- growth at 0.1 µM [2]: 93%
- growth at 1 µM [3]: 105%
- GI50 ([4]; read-out: GI50): 3.98 µM
- CC50 [4, 27]: > 100 µM
- TGI ([4]; read-out: TGI): 25.4 µM
- GI50 ([4]; read-out: pGI50 (converted)): 3.98 µM
- CC50 [4, 28]: > 100 µM
- TGI ([4]; read-out: pTGI (converted)): 25.1 µM
- growth at 10 µM [5]: 9%
- growth at 10 µM [6]: -78%
- growth at 10 µM [7]: 32.7%
- growth at 0.01 µM [8]: 92%
- growth at 1 µM [9]: 95%
- growth at 100 µM [10]: 1%
- growth at 100 µM [11]: -71%
- growth at 0.1 µM [12]: 95%
- growth at 0.1 µM [13]: 98%
- GI50 ([14]; read-out: GI50): 3.27 µM
- CC50 [14, 27]: > 100 µM
- TGI ([14]; read-out: TGI): 13.2 µM
- GI50 ([14]; read-out: pGI50 (converted)): 3.24 µM
- CC50 [14, 28]: > 100 µM
- TGI ([14]; read-out: pTGI (converted)): 13.2 µM
- GI50 [15]: 2.54 µM
- TGI [15]: 23.2 µM
- CC50 [15]: 46.6 µM
- growth at 0.1 µM [16]: 74%
- growth at 1 µM [17]: 69%
- growth at 0.1 µM [18]: 104%
- growth at 1 µM [19]: 87%
- growth at 10 µM [20]: -19%
- GI50 ([21]; read-out: GI50): 2.42 µM
- LC50 ([21]; read-out: LC50): > 100 µM
- TGI ([21]; read-out: TGI): 5.8 µM
- GI50 ([21]; read-out: pGI50 (converted)): 2.4 µM
- LC50 ([21]; read-out: pLC50 (converted)): > 100 µM
- TGI ([21]; read-out: pTGI (converted)): 5.75 µM
- growth at 100 µM [22]: -70%
- growth at 10 µM [23]: 10%
- growth at 10 µM [24]: 23.4%
- growth at 0.1 µM [25]: 85%
- growth at 0.1 µM [26]: 98%
